For orientation: stoichiometry N means a count of units in the complex or per binding partner.

Data set [1] has as its system U2OS cells. Kind of data set: Histone H3K4ac immunoblot in U2OS cells after HAT inhibition or Tip60 depletion. Type of data set: cell-based. As to conditions: for H3K4ac level: U2OS cells, anti-H3K4ac immunoblot. Put shortly: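 Asynchronous and nocodazole-arrested mitotic U2OS cells were treated with the Tip60 acetyltransferase inhibitor Nu9056 for 1 h. Separately, U2OS cells engineered for doxycycline-induced shRNA against Tip60 were depleted of Tip60. Histone H3 K4 acetylation was read by immunoblot with anti-H3K4ac antibody at 1:1000.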
(A western blot detects proteins with antibodies after separation by electrophoresis.)

The subject of data set [2] is U2OS cells. As to the kind of experiment: Aurora B at centromeres of interphase. The class given is cell-based. As to conditions: interphase (S/G2) cells, immunofluorescence, ACA mask.
The next data set addresses hSurvivin (Homo sapiens, UniProt O15392). As to conditions: ITC, pH 7.2, 25°C; ref Niedzialkowska et al. (2012); cited from earlier work.
The subject of data set [3] is U2OS cells. The class given is cell-based. As to conditions: HDAC3 shRNA, immunofluorescence.
For data set [4], the target named is human Survivin (hSurvivin) (human, UniProt O15392 1-142). Kind of data set: ITC.
human Survivin (hSurvivin), sequence (O15392 whole entry): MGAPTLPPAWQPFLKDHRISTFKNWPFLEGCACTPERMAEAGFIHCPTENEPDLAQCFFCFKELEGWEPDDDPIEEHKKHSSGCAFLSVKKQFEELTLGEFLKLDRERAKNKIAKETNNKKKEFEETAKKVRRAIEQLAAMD

Where no end group is shown, it is not given here. [ ]: non-standard residue; d: D form. Lys(Me3) = C[N+](C)(C)CCCC[C@H](N)C(=O)O; pT = C[C@@H](OP(=O)(O)O)[C@H](N)C(=O)O; Lys(Me2) = CN(C)CCCC[C@H](N)C(=O)O; Lys(Me) = CNCCCC[C@H](N)C(=O)O

hSurvivin, sequence (O15392 whole entry): as above

For the molecule `Clc1ccc(-c2csc(NN=C3CCCC3)n2)cc1` [CTPH2], the H3K4ac level entry with U2OS cells [1] is reported as “not GCN5 (CTPH2) or p300/CBP (Inhibitor VI) resulted in decreased H3K4ac levels”.

On to `c1cc(SSc2ccns2)sn1` [Nu9056], for which, in the data set on U2OS cells [1], the H3K4ac level entry was “resulted in decreased H3K4ac levels”. Also, the “H3K4ac level in mitotic cells” value in the data set on U2OS cells [1] (mitotic U2OS cells, nocodazole arrested, Nu9056 for 1 h, immunoblot) is given as “also sensitive to the Tip60 inhibitor”. Also, the “Aurora B localization at centromeres in interphase cells” value with U2OS cells [2] is on record as “leads to Aurora B localization at centromeres in interphase (S/G2) cells”.

For the molecule “H3(1-12): first 12 amino acids of histone H3; values from Niedzialkowska et al. (2012)”, the “–TΔS” value in the data set with hSurvivin was “–4040 cal/mol”.

As for “H3T3ph(1-12): histone H3 residues 1-12 with T3 phosphorylation; values from Niedzialkowska et al. (2012)”, the “–TΔS” value with hSurvivin is on record as “–2800 cal/mol”.

Turning to “shHDAC3: HDAC3 shRNA targeting sequence AGAAGTCCACTACCTGGTT (the letters are possibly those of the target site)”, the “Aurora B at centromeres after HDAC3 depletion” value with U2OS cells [3] is recorded as “most of the Aurora B remains on noninner centromeric (chromosome arm) regions after HDAC3 depletion”.

Turning to AR[pT][Lys(Me3)]QTARKSTG (peptide, UniProt P68431 2-13, looked up) [histone H3 peptide H3T3phK4me3(1-12)], in data set [4], the dH is -4.63 ± 0.09 kcal/mol and the “stoichiometry N” value came out at 1.21 ± 0.02.

As for AR[pT][Lys(Me)]QTARKSTG (peptide, UniProt P68431 2-13, looked up) [histone H3 peptide H3T3phK4me1(1-12)], in data set [4], the dH was -4.692 ± 0.026 kcal/mol and the “stoichiometry N” value was 1.03 ± 0.005. For ART[Lys(Me2)]QTARKSTG (peptide, UniProt P68431 2-13, looked up) [histone H3 peptide H3K4me2(1-12)], in that order: -2.61 ± 0.04 kcal/mol and 0.899 ± 0.01. Take AR[pT]K(Ac)QTARKSTG (peptide, UniProt P68431 2-13, looked up) [histone H3 peptide H3T3phK4ac(1-12)]: in data set [4], the dH is -7.3 ± 0.1 kcal/mol and the “stoichiometry N” value was determined as 0.965 ± 0.009. Take ART[Lys(Me)]QTARKSTG (peptide, UniProt P68431 2-13, looked up) [histone H3 peptide H3K4me1(1-12)]: in data set [4], the dH is -2.68 ± 0.06 kcal/mol and the “stoichiometry N” value is 1.08 ± 0.012. In the same order, the values of ART[Lys(Me3)]QTARKSTG (peptide, UniProt P68431 2-13, looked up) [histone H3 peptide H3K4me3(1-12)] are -6 ± 0.7 kcal/mol and 0.83 ± 0.07. In the same order, the values of AR[pT][Lys(Me2)]QTARKSTG (peptide, UniProt P68431 2-13, looked up) [histone H3 peptide H3T3phK4me2(1-12)] are -6.25 ± 0.06 kcal/mol and 0.873 ± 0.004.
